The list is not random: actives were taken first. Their share in the collection is about 12%.
L major viab: Leishmania major promastigote growth inhibition, primary screen. AID 1063, 2008. Leishmania major promastigotes, resazurin fluorescence viability. inhibition, % at 10 µM. 200,000 compounds, 9% hits; in the data active = inhibition above about 50%;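 also: promastigotes grown with compound for 44 hours at 28 °C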
Diaph act CS: compounds boosting diaphorase resazurin reduction – biochemical, uHTS, resorufin fluorescence, counter-screen for diaphorase-coupled primary assays, primary screen. Diaphorase/resazurin coupled assay, 16 min; active compounds read high; 1 = vehicle wells, 0 = NADH-free wells. activation factor at 20 µM. 190,000 compounds, 0.005% hits. AID 1229, 2008;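 active = diaphorase activity raised at least twofold by the compound at 20 µM; inactive = activation factor below 2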
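System – purified diaphorase enzyme from Clostridium kluyveri · Input – enzyme 0.07 U/mL final · Also added – final NADH 0.114 mM, resazurin 0.1 mM · Measured by – fluorescence of resorufin, 544 nm excitation, 590 nm emission · Timing – 16 min enzyme reaction, ambient temperature · Measure – resorufin increase flagging diaphorase activators or reducers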
ROMK mod: ROMK potassium channel modulators, primary screen, cell-based, thallium flux, MLSMR library | B-score at 10 µM | Tet-inducible ROMK, thallium flux fluorescence; actives lie on both sides | 130,000 compounds, 2% hits | ATP-sensitive inward rectifier potassium channel 1 (Homo sapiens), P48048;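 active = signal ratio slope over the read window, or its plate-corrected B-score, at least 3 SD from the plate mean, either direction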;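 also: B-score of the F/F0 ratio slope over 7 to 12 s after thallium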
WT yeast gro inh: growth inhibition of WT strain, primary screen, mitochondrial fusion inhibitor project, WT and mutant strains, chemical genetic; mitochondrial fusion phenotypic screen; inhibition, % at 10 µM; 190,000 compounds, 2.1% hits; AID 1362, 2008; in the data active = inhibition above about 58%; tested in S. cerevisiae
KCC2 mod: KCC2 cotransporter modulators, thallium flux, primary screen, cell-based, HEK293 KCC2, FluoZin-2 fluorescence, MLSMR; 190,000 compounds, 2.2% hits; Solute carrier family 12 member 5 (Homo sapiens), Q9H2X9; KCC2 cells, thallium flux FluoZin-2 fluorescence; B-score of Tl+ flux slope (higher = more flux/activation; lower = inhibition) at 10 µM;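 active = thallium flux slope and its plate-corrected score both differing from the plate sample mean at a set confidence after two filtering rounds, in either direction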;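 also: slope of fluorescence scaled to starting intensity during 10 to 20 s after thallium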
Target sequence (Q9H2X9 whole entry, looked up): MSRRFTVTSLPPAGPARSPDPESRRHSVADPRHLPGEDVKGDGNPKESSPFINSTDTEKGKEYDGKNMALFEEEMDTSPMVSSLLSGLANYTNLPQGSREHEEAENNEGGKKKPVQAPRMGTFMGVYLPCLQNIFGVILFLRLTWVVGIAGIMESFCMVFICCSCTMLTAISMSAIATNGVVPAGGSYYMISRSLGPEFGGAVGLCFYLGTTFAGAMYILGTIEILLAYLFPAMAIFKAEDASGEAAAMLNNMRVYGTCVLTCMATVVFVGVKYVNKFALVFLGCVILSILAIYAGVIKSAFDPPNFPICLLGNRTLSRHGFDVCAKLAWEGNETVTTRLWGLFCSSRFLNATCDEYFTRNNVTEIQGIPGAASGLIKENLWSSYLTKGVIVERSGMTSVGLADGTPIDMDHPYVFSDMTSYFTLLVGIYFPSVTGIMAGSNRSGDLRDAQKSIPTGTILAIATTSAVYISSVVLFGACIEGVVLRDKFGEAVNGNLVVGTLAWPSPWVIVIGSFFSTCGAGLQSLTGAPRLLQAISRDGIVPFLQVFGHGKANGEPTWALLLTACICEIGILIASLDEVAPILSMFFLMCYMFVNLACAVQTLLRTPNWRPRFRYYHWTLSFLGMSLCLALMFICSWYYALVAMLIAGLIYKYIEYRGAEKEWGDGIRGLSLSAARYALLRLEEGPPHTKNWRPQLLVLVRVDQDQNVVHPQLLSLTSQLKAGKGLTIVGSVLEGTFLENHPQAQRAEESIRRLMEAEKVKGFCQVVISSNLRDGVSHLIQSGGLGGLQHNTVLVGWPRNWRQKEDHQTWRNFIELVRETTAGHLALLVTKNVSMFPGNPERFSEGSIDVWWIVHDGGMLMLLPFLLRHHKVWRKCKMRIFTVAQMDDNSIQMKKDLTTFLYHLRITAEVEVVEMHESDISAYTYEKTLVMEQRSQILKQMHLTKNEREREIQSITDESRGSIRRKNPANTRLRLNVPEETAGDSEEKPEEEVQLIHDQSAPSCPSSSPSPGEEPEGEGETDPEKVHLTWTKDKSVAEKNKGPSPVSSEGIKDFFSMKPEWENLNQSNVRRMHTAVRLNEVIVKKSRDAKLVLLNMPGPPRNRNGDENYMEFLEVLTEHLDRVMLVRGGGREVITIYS
Diaphorase inh: diaphorase inhibitors and chemical oxidizers, primary screen, counter-screen for diaphorase-coupled primary assays, biochemical, uHTS, resorufin fluorescence; diaphorase resazurin-to-resorufin fluorescence, NADH, 16 min; bacterial (C. kluyveri) enzyme, not human; inhibition, % at 20 µM; 190,000 compounds, 0.69% hits; AID 1217, 2008;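 active = primary screen inhibition at 20 µM above a set limit, cut at about 50% in these data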;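 also: plate controls were DMSO with full reaction for no effect and wells lacking NADH for full effect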
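Test system: diaphorase enzyme from Clostridium kluyveri; amount: diaphorase at 0.14 U/mL in enzyme working solution; detection: fluorescence of resorufin formed from resazurin, Ex 544/Em 590 nm; times: reaction incubation of 16 min at room temperature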
KCC2 sec1: KCC2 modulators in sodium-free buffer, confirmation, cell-based, HEK293 KCC2, thallium flux, secondary assay; shares compounds with KCC2 mod; FluoZin2 fluorescence; active compounds read high; normalised thallium flux (F/F0 slope) at 10 µM; 3,700 compounds, 15% hits;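 active = thallium flux slope above the same plate's solvent-only control mean plus 3 SD; inconclusive = the two replicate wells disagree; inactive = no significant difference from solvent-only control wells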
KCC2 bumet counter: thallium flux persisting under bumetanide in KCC2 cells, confirmation, counter-screen for KCC2 modulator project, cell-based, HEK293 KCC2, FluoZin2, secondary assay 3; 3,700 compounds, 49% hits; shares compounds with KCC2 mod; HEK293-KCC2 + bumetanide/ouabain; active compounds read high; normalized thallium flux at 10 µM;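 active = thallium entry rate above the same plate's blocked-transporter control wells by more than 3 SD; inconclusive = the two repeat wells disagree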;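 also: raw slope of fluorescence over initial fluorescence between 10 and 20 s after thallium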
KCC2 secondary2: KCC2 modulators without ouabain present, confirmation, cell-based, HEK293 KCC2, thallium flux, FluoZin2, secondary assay 2. thallium flux FluoZin2 fluorescence; actives lie on both sides; F/F0 rise rate, 10–20 s post-thallium. shares compounds with KCC2 mod. normalized thallium flux at 10 µM. AID 1715, 2009. 3,700 compounds, 23% hits;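 active = thallium flux slope more than 3 SD above or below the plate's solvent-only control mean, mostly below; inconclusive = the two repeat wells disagreed; inactive = no significant shift from solvent-only controls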;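 also: raw slope with 0.1% DMSO as baseline and bumetanide as block control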
HEK293 Tl flux: thallium flux modulation in parental HEK cells, confirmation, counter-screen for KCC2 modulator project, cell-based, counterscreen 1 | shares compounds with KCC2 mod | HEK293 parental cells, thallium flux FluoZin2, ouabain; baseline-ratio fluorescence slope, 10–20 s after thallium | thallium flux rate (normalised fluorescence) at 10 µM | 3,700 compounds, 46% hits;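 active = thallium flux rate significantly above the same plate's solvent-only control wells, beyond their mean plus 3 SD; inconclusive = the two replicate wells gave conflicting results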
KCC2 ouabain: KCC2 inhibitors and activators, ouabain retest, confirmation, HEK-KCC2 cells; HEK293-KCC2, thallium flux FluoZin2 fluorescence; bidirectional: low = inhibitor, high = activator; shares compounds with KCC2 mod; raw Tl+ flux slope (below DMSO = inhibition, above = activation) at 10 µM; 3,700 compounds, 48% hits;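 active = thallium flux slope beyond 3 SD from same-plate DMSO control mean in most replicates, usually higher, sometimes lower; inconclusive = repeat tests gave conflicting results; inactive = no significant difference from controls in most replicates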;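 also: slope of initial-normalized fluorescence between seconds 10 and 20 after thallium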
HEK293 Tl flux2: native HEK Tl+ uptake effects, second counter-screen – HEK cells, counterscreen 2, counter-screen for KCC2 modulator project, confirmation; AID 1718, 2009; HEK293 parental, thallium flux FluoZin-2 fluorescence slope; shares compounds with KCC2 mod; 3,700 compounds, 33% hits; thallium flux slope at 10 µM;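 active = thallium flux slope above the same plate's solvent-control mean plus 3 SD in both duplicate wells; inconclusive = duplicate wells that disagreed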;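 also: run without ouabain in cells lacking the KCC2 cotransporter; slope of fluorescence scaled to its starting value between 10 and 20 s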
An asterisk follows results filed as active; ? = inconclusive; nt = no result shown.

SMILES | L major viab | Diaph act CS | ROMK mod | WT yeast gro inh | KCC2 mod | Diaphorase inh | KCC2 sec1 | KCC2 bumet counter | KCC2 secondary2 | HEK293 Tl flux | KCC2 ouabain | HEK293 Tl flux2
COc1cc([N+](=O)[O-])ccc1NC(=O)CCCOc1cccc(C)c1C | -3 | 0.9 | nt | 14 | nt | 15 | nt | nt | nt | nt | nt | nt
Cc1nc(SC2CC(=O)N(c3ccccc3)C2=O)nc2c1CCCC2 (centres undefined) | 8 | 0.9 | -0.35 | -3 | nt | 11 | 0.0062 | 0.0038 | 0.026* | ? | 0.016* | 0.01
CC(C)CC(NC(=O)CNC(=O)C1O[C@@H]2OC(C)(C)O[C@@H]2[C@H]2OC(C)(C)O[C@@H]12)C(=O)O (some centres undefined) | 1 | 1 | -1.8 | 6 | 1.6 | 3 | nt | nt | nt | nt | nt | nt
COc1ccc(C2c3c(ncn(CCCO)c3=N)Oc3ccc4ccccc4c32)cc1OC (centres undefined) | nt | nt | nt | nt | -0.46 | nt | nt | nt | nt | nt | nt | nt
COc1ccc(OC)c(Nc2ncnc3sc(-c4ccccc4)cc23)c1 | 1 | 0.8 | nt | 17 | 0.77 | 16 | nt | nt | nt | nt | nt | nt
Cc1cccc(NC(=S)NNC(=O)c2csc(C)c2)c1 | 1 | 1 | 0.46 | -3 | 4.5* | 4 | ? | 0.019* | 0.035 | 0.017* | ? | 0.019*
O=C1C2CCCCC2C(=O)N1c1ccc(NC2CCN(Cc3ccccc3)CC2)c([N+](=O)[O-])c1 (centres undefined) | -5 | 1 | -2.7 | -7 | -8.5* | -4 | 0.011 | 0.0077* | 0.026* | 0.0078 | 0.014* | 0.011
Cc1cc(-c2nnc(SCC(=O)c3ccc(F)cc3)o2)no1 | 11 | 0.9 | 0.51 | -2 | -0.22 | 5 | nt | nt | nt | nt | nt | nt
c1cncc(C(c2nnnn2C2CCCCC2)N2CCN3CCCC3C2)c1 (centres undefined) | -7 | 1 | -0.02 | -5 | -0.039 | 1 | nt | nt | nt | nt | nt | nt
COc1cc(/C=C/c2ccc3c(Br)cc(Br)c(O)c3n2)ccc1O | nt | nt | nt | nt | 7.5* | nt | 0.011 | 0.013* | 0.035 | 0.0091* | 0.023 | 0.01
CCc1cc2c(cc3c(=O)n(CC(=O)N4CCN(c5ccccn5)CC4)nc(CC)n32)s1 | 2 | 0.7 | -0.27 | -5 | nt | 32 | 0.0077 | 0.0045 | 0.03 | 0.0073 | 0.016 | 0.0097
O=C(COc1cccc(Br)c1)NN=C1c2ccccc2-c2ccccc21 | -3 | 1 | nt | 2 | 1.5 | 2 | nt | nt | nt | nt | nt | nt
Cc1ccc(CNC(=O)COC(=O)c2ccc(Cl)c(N)c2)cc1 | -7 | 0.9 | -1.3 | 3 | -1.1 | 11 | nt | nt | nt | nt | nt | nt
O=C(Nc1ccccc1)OCc1cc(-c2ccccc2Cl)on1 | -9 | 0.8 | 0.12 | 13 | 0.29 | 20 | nt | nt | nt | nt | nt | nt
CCc1nn(C(C)C(=O)N2CCc3ccccc3C2)c(=O)c2cc3occc3n12 (centres undefined) | -5 | 0.9 | nt | 17 | -5.9* | 11 | ? | 0.0041 | 0.022* | 0.0061* | 0.012* | ?
CCCCN(C)CCNC(=O)Cn1ncc2c(=O)oc3ccc(C)cc3c21 | 4 | 0.8 | nt | 13 | nt | 15 | nt | nt | nt | nt | nt | nt
COCCn1c(N)c(N(Cc2ccccc2)C(=O)c2cc3ccccc3o2)c(=O)[nH]c1=O | 4 | 1.1 | 0.77 | -2 | -1.4 | -11 | nt | nt | nt | nt | nt | nt
CN(c1cccc(NC(=O)CN(c2cccc(F)c2)S(C)(=O)=O)c1)S(C)(=O)=O | -9 | 0.9 | 0.93 | -9 | 0.071 | 11 | nt | nt | nt | nt | nt | nt
Cc1cc(Br)ccc1-n1[nH]c(C)c(C=Nc2cccc3nsnc23)c1=O | 0 | 0.4 | 0.031 | -9 | 16* | 61* | 0.011 | 0.043* | 0.029 | 0.017* | 0.04* | ?
COc1ccc(CSCCc2n[nH]c(=S)n2-c2ccccc2)cc1C | 0 | 0.8 | nt | 52 | 55* | 22 | 0.0091 | 0.029* | 0.034 | 0.023* | 0.02 | 0.012
COC(=O)N/N=C/c1cc(Cl)cc(Cl)c1OCc1ccccc1F | -3 | 0.9 | nt | 7 | -1.4 | 9 | nt | nt | nt | nt | nt | nt
O=C(c1cc2cc([N+](=O)[O-])ccc2s1)N1CCCCC1 | 6 | 0.9 | -0.2 | -27 | -0.7 | 8 | nt | nt | nt | nt | nt | nt
O=C(COC(=O)CNC(=O)C1CCCCC1)Nc1ccc(Cl)cc1F | -1 | 1 | -1 | 7 | -0.48 | 2 | nt | nt | nt | nt | nt | nt
CCCc1nnc(SCC(=O)N2CCOCC2)n1CCCOC | -4 | 0.9 | nt | -46 | 8* | 13 | 0.0065 | 0.005 | 0.03 | 0.0076 | 0.018 | 0.01
O/C(=C\c1ccc2ccccc2n1)c1ccc(O)cc1O | -5 | 0.9 | -1.4 | 3 | -5.1* | 8 | 0.0058* | 0.0055 | 0.029 | 0.0075 | 0.014* | 0.011
O=C(O)Cc1sc(Nc2ccccc2)nc1-c1ccc(Cl)cc1 | -3 | 0.8 | 0.87 | 8 | -6.7* | 19 | 0.0083 | 0.01* | 0.033 | 0.0075 | ? | 0.011
Cc1cccc(NC(=S)N/N=C(\c2ccccc2)C(C)C)c1 | 22 | 0.7 | -0.14 | 73* | 33* | 27 | 0.0059 | 0.06* | 0.05* | 0.04* | 0.055* | 0.036*
CCOC(=O)NC(=S)Nc1ccc(C(C)(C)C)cc1 | nt | nt | -0.06 | nt | 139* | nt | 0.026* | 0.085* | 0.039 | 0.065* | 0.067* | 0.02*

Compound activity as filed in PubChem.
